Test [1] deals with HCT-116. Kind of test: Cytotoxicity against human HCT116 cells after 72 hrs by MTT assay. It is filed as functional, cell-based. On the technique in general: Formazan colour is commonly taken as a measure of viable cells.
Test [2] deals with DNA. Kind of test: Binding affinity to calf thymus DNA at 4 uM by fluorescence spectrophotometric titration. As to conditions: Bos taurus. In kind it is nucleic-acid assay. The gist of the method: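 ctDNA sonicated in TE buffer, concentration taken from A260 and given in base pairs. Compound (4 µM) in 0.01 M Tris, pH 7.4, 25 °C titrated with ctDNA (0–55 µM bp) until spectra stopped changing. Excitation 424 nm, slit widths 10 nm; binding constant derived from the change in emission.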

Test [3] concerns HCT-116. The test is described as follows: Cell cycle arrest in human HCT116 cells assessed as accumulation at G0/G1 phase at 10 uM after 24 hrs. It is filed as functional. An outline of the steps: (§1)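 Adherent plus floating cells (5 · 10^5) collected 24 or 48 h after treatment, fixed in cold 70% ethanol at −20 °C overnight, washed in PBS. RNase A (100 µg/mL) and propidium iodide (20 µg/mL) in Vindelov's solution, 30 min at RT. Flow cytometry with 488 nm excitation, emission 585 ± 21 nm; % cells per cycle phase from DNA content histograms.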

Test [4] has as its system HeLa. Kind of test: Cytotoxicity against human HeLa cells after 48 hrs by MTT assay. It is filed as functional, cell-based.
In test [5] the test system is DNA. The test is described as follows: Binding affinity to calf thymus DNA at 50 uM by circular dichroism spectrophotometric titration. It is filed as nucleic-acid assay. As to conditions: Bos taurus. In general terms: CD spectra are sensitive to the conformation of chiral molecules.
For test [6], the system named is HeLa. The test is described as follows: Cell cycle arrest in human HeLa cells assessed as accumulation at G0/G1 phase at 24 uM after 24 hrs. It is filed as functional. An outline of the steps:
(§2)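 Cells seeded at 8 · 10^5 per 60 mm dish, allowed to settle 24 h (37 °C, 5% CO2), then exposed to the drug for 24 or 48 h. Adherent plus floating cells (5 · 10^5) were fixed in cold 70% ethanol at −20 °C overnight, treated with RNase A (100 µg/mL) and stained with propidium iodide (20 µg/mL) in Vindelov's solution for 30 min at RT. Flow cytometry used 488 nm excitation, FL-2 at 585 ± 21 nm, and histograms were modelled for G0/G1, S and G2/M fractions.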

Test [7] concerns HeLa. The test is described as follows: Induction of apoptosis in human HeLa cells at 24 uM after 48 hrs. It is filed as functional. The gist of the method:
(§3)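 After 24 or 48 h of drug exposure, all cells were collected, combining trypsinised adherent cells with floating cells from the medium. Cells (1 × 10^6) were fixed in cold 70% ethanol overnight at −20 °C and stained with DAPI (10 µg/mL) for 30 min in the dark at RT. Under fluorescence microscopy, 300 cells per sample were scored, with condensed or fragmented nuclei counted as apoptotic.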

Test [8] concerns HeLa. Kind of test: Cell cycle arrest in human HeLa cells assessed as accumulation at S phase at 24 uM after 48 hrs. It is filed as functional. The gist of the method: as §2
Test [9] concerns HCT-116. Kind of test: Cell cycle arrest in human HCT116 cells assessed as accumulation at G2/M phase at 10 uM after 48 hrs. It is filed as functional. The gist of the method: as §2
Test [10] has as its system HCT-116. Kind of test: Induction of apoptosis in human HCT116 cells at 10 uM after 24 hrs. It is filed as functional. An outline of the steps:
as §3

Test [11] relates to HeLa. The test is described as follows: Antiproliferative activity against human HeLa cells assessed as decrease in total cell population at 24 uM after 24 hrs. On the set-up: scale not given: the % may be the effect or the level left. It is filed as functional. The gist of the method:
(§4)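 Cells seeded (8 · 10^5 per 60 mm dish), allowed to settle 24 h at 37 °C, 5% CO2, then treated with a single concentration for 24 or 48 h. Adherent and floating cells counted by Coulter counter. Total cell number given as % of untreated control; floating cells as % of total cell number.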

For test [12], the system named is HCT-116. The test is described as follows: Cytotoxicity against human HCT116 cells after 48 hrs by MTT assay. In kind it is functional, cell-based. Particulars: HCT-116, 48 h.
Test [13] relates to HCT-116. The test is described as follows: Antiproliferative activity against human HCT116 cells assessed as decrease in total cell population at 10 uM after 24 hrs. It is filed as functional. On the set-up: scale not given: the % may be the effect or the level left. An outline of the steps:
as §4

The subject of test [14] is HCT-116. Kind of test: Cell cycle arrest in human HCT116 cells assessed as accumulation at S phase at 10 uM after 24 hrs. In kind it is functional. An outline of the steps:
as §2

For test [15], the system named is HCT-116. Kind of test: Antiproliferative activity against human HCT116 cells assessed as decrease in total cell population at 10 uM after 48 hrs. In kind it is functional. Set-up: scale not given: the % may be the effect or the level left. The gist of the method: as §4
In test [16] the test system is HCT-116. Kind of test: Cell cycle arrest in human HCT116 cells assessed as accumulation at G0/G1 phase at 10 uM after 48 hrs. It is filed as functional. An outline of the steps: as §1
The test system of test [17] is HCT-116. The test is described as follows: Cell cycle arrest in human HCT116 cells assessed as accumulation at G2/M phase at 10 uM after 24 hrs. It is filed as functional. An outline of the steps: as §2
Test [18] relates to HeLa. The test is described as follows: Cytotoxicity against human HeLa cells after 72 hrs by MTT assay. In kind it is functional, cell-based.
Test [19] has as its system HeLa. The test is described as follows: Cell cycle arrest in human HeLa cells assessed as accumulation at G0/G1 phase at 24 uM after 48 hrs. It is filed as functional. The gist of the method:
as §2

For test [20], the system named is HeLa. Kind of test: Cell cycle arrest in human HeLa cells assessed as accumulation at G2/M phase at 24 uM after 48 hrs. It is filed as functional. An outline of the steps: as §2
The subject of test [21] is HCT-116. The test is described as follows: Induction of apoptosis in human HCT116 cells at 10 uM after 48 hrs. It is filed as functional. The gist of the method:
as §3

The subject of test [22] is HeLa. Kind of test: Antiproliferative activity against human HeLa cells assessed as increase of floating cells in total cell population at 24 uM after 24 hrs. It is filed as functional. An outline of the steps: as §4
Test [23] deals with HeLa. Kind of test: Cell cycle arrest in human HeLa cells assessed as accumulation at S phase at 24 uM after 24 hrs. It is filed as functional. An outline of the steps: as §2
The subject of test [24] is HCT-116. Kind of test: Antiproliferative activity against human HCT116 cells assessed as increase of floating cells in total cell population at 10 uM after 24 hrs. It is filed as functional. The gist of the method: as §4
The subject of test [25] is HCT-116. Kind of test: Cell cycle arrest in human HCT116 cells assessed as accumulation at S phase at 10 uM after 48 hrs. In kind it is functional. The gist of the method:
as §2

For test [26], the system named is HCT-116. The test is described as follows: Antiproliferative activity against human HCT116 cells assessed as increase of floating cells in total cell population at 10 uM after 48 hrs. In kind it is functional. An outline of the steps:
as §4

In test [27] the test system is HeLa. Kind of test: Induction of apoptosis in human HeLa cells at 24 uM after 24 hrs. It is filed as functional. The gist of the method: as §3
The subject of test [28] is HeLa. The test is described as follows: Cell cycle arrest in human HeLa cells assessed as accumulation at G2/M phase at 24 uM after 24 hrs. In kind it is functional. The gist of the method:
as §2

As usually defined, the IC50 is the concentration that gives 50% inhibition.

The source made the active and inactive calls. The rule behind the calls is not given here.

`CC(C)C1=Cc2ccc3c(c2C(=O)C1=O)CCCC3(C)C` [MILTIRONE] displayed an Activity with HCT-116 [1] of 12.39 µM.

Turning to `CCCNC(=O)Nc1ccc2cc3ccc(NC(=O)NCCC)cc3nc2c1.Cl`, the K in the test on DNA [2] stood at 3.8 ×10⁵ /M. Moreover, the Activity was found to be 45.07% in the test with HCT-116 [3]; 62.48% with HeLa [6]; 1% with HeLa [7]; 17.12% in the test on HeLa [8]; 15.11% in the test on HCT-116 [9]; 2.22% in the test with HCT-116 [10]. The Activity turned out to be 91.36% in the test on HeLa [11]; 89.95% in the test on HeLa [11] (in the assay text read “after 48 hrs” for “after 24 hrs”); 86.16% with HCT-116 [13]; 35.8% in the test on HCT-116 [14]; 71.3% with HCT-116 [15]; 57.74% in the test with HCT-116 [16]. Also, the Activity in the test with HCT-116 [17] was 19.14%; with HeLa [19], 72.81%; with HeLa [20] it was 10.06%; with HCT-116 [21] it was 2.89%; in the test on HeLa [22], 3.84%; with HeLa [23], 24.12%. The Activity was found to be 5.48% with HCT-116 [24]; 27.16% with HCT-116 [25]; 4.34% in the test with HCT-116 [26]; 0.89% in the test on HeLa [27]; 13.4% in the test with HeLa [28]. Moreover, the IC50 in the test on HeLa [4] is 23.9 µM; in the test on HCT-116 [1] (Homo sapiens, HCT-116, 72 h), 61.5 µM; with HCT-116 [12], 10.3 µM; in the test with HeLa [18], 29.3 µM. In addition, in the test on DNA [5], the outcome was Active.

For the origin of these results see ChEMBL document CHEMBL1157145, “Cytotoxic activity of proflavine diureas: synthesis, antitumor, evaluation and DNA binding properties of 1',1''-(acridin-3,6-diyl)-3',3''-dialkyldiureas” (Bioorg Med Chem, 2008).
